Measured values published in ChEMBL document CHEMBL4422614 (Eur J Med Chem, 2019).

How the values were obtained:
[1] = target: 3',5'-cyclic-AMP phosphodiesterase 4D (Homo sapiens, UniProt Q08499); test: Inhibition of human PDE4D2 (86 to 413 residues) catalytic domain using [3H]-cAMP as substrate after 15 mins by liquid scintillation counting method
[2] = Antioxidant activity assessed as trolox equivalent of AAPH-induced radical scavenging activity at 10 to 20 uM preincubated for 10 mins followed by AAPH addition measured every minute for 120 mins by ORAC fluorescein assay; type: functional
Summary of the method: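 ORAC values are expressed as trolox equivalents, mean ± SD of three independent experiments.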

in vitro = conditions: PAMPA
[3] = Drug metabolism in Sprague-Dawley rat liver microsomes assessed as metabolic rate up to 180 mins in presence of NADPH by UV-based LC-MS/MS analysis; type: ADME, Microsome; conditions: 3 h
SH-SY5Y = test: Cytotoxicity against human SH-SY5Y cells assessed as effect on cell viability at 10 uM after 24 hrs by MTT assay; type: cell-based
Summary of the method: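 SH-SY5Y viability was measured by MTT after exposure to compounds at 10 µM. Results are percent of vehicle control from three independent experiments.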

[4] = Metal chelating activity assessed as inhibition of Cu2+-induced amyloid beta (1 to 42 residues) aggregation at 25 uM after 24 hrs by thioflavin-T fluorescence assay (reference value: 156%); set-up: scale not given: the % may be the effect or the level left
Summary of the method: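 Aβ1-42 was incubated with Cu(II) (CuSO4) with or without compound, and thioflavin T fluorescence was read. The Aβ-alone signal was set as 100%. Mean ± SD of three independent experiments.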

Chain of 3',5'-cyclic-AMP phosphodiesterase 4D (Q08499 whole entry, the tested form may be a part): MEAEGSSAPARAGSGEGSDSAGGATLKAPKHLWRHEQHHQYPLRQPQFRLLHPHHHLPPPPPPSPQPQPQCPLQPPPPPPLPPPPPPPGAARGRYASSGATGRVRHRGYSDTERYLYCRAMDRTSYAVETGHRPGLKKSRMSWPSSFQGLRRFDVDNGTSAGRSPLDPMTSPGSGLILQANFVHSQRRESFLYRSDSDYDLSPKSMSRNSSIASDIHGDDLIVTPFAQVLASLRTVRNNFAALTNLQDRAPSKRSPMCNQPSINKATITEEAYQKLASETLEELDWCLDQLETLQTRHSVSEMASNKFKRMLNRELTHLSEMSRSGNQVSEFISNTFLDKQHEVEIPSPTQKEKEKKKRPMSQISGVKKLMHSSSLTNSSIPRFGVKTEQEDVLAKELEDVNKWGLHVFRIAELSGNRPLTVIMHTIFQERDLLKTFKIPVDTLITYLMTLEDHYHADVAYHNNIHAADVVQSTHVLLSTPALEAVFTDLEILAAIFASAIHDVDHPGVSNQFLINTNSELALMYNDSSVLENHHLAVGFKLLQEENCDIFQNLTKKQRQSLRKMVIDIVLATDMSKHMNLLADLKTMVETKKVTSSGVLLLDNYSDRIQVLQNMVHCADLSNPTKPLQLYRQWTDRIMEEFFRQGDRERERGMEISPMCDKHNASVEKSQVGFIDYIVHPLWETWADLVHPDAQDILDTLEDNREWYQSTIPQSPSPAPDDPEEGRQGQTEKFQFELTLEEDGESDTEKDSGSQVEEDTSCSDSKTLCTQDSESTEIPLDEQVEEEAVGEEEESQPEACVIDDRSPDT

In the case of `COc1ccc(C(=O)Nc2cc(I)c(O)c3ncccc23)cc1OC`, the IC50 [1] is reported as 7.36 µM and the Activity [2] is reported as 1.3 equiv.

`COc1ccc(C(=O)Nc2ccc3cccc(O)c3n2)cc1OC1CCCC1` showed a Papp at 10 h, 100 ug/ml (in vitro) of 16.4 ×10⁻⁶ cm/s, an IC50 [1] of 4.64 µM and an Activity [2] of 0.7 equiv.

`COc1ccc(NC(=O)c2ccc3cccc(O)c3n2)cc1OC1CCCC1` showed an IC50 [1] of 4.15 µM and an Activity [2] of 1.98 equiv.

`C[C@]12CC[C@H]3[C@@H](CCC4=CC(=O)CC[C@@]43C)[C@@H]1CC[C@@H]2O` [TESTOSTERONE] showed a K [3] of 0.301 min⁻¹.

Compound `COc1ccc(NC(=O)c2ccc3c(Cl)cc(Cl)c(O)c3n2)cc1OC1CCCC1` has an IC50 [1] of 6.78 µM and an Activity [2] of 1.29 equiv.

Work on `COc1ccc(C(=O)Nc2ccc(O)c3ncccc23)cc1OC` yielded an IC50 [1] of 7.63 µM and an Activity [2] of 1.34 equiv.

In the case of `COc1ccc(C(=O)Nc2cc(Cl)c(O)c3ncccc23)cc1OC1CCCC1.Cl`, the Activity (SH-SY5Y) is reported as “Toxic”, the IC50 [1] is reported as 3.13 µM and the Activity [2] is reported as 0.56 equiv. For the same compound, the Activity [4] was 70.2%.

In the case of `COc1ccc(NC(=O)c2ccc3cccc(O)c3n2)cc1OC`, the IC50 [1] is reported as 4.32 µM and the Activity [2] is reported as 1.03 equiv.
